Experimental data reported in ChEMBL document CHEMBL1151735, “Further studies with the 2-amino-1,3-thiazol-4(5H)-one class of 11beta-hydroxysteroid dehydrogenase type 1 inhibitors: reducing pregnane X receptor activity and exploring activity in a monkey pharmacodynamic model” (J Med Chem, 2008).
Activity calls are given as the source filed them. No cut-off for these calls is given here.

How the values were obtained:
[1] = biological target: T1, 11-beta-hydroxysteroid dehydrogenase 1 (Homo sapiens, UniProt P28845); assay: Inhibition of human recombinant 11beta-HSD1 expressed in Escherichia coli using [3H]cortisone by scintillation proximity assay
[2] = biological target: T1, 11-beta-hydroxysteroid dehydrogenase 1; assay: Inhibition of human 11beta-HSD1 expressed in CHO cells assessed as conversion of cortisone to cortisol by ELISA; format: cell-based
[3] = biological target: T2, Nuclear receptor subfamily 1 group I member 2 (Homo sapiens, UniProt O75469); assay: Transactivation of human PXR transfected in HEK cells at 20 uM by luciferase reporter gene assay relative to 12.5 uM rifampin; format: cell-based; conditions: hek293, 20 µM
T2 sequence (O75469 whole entry): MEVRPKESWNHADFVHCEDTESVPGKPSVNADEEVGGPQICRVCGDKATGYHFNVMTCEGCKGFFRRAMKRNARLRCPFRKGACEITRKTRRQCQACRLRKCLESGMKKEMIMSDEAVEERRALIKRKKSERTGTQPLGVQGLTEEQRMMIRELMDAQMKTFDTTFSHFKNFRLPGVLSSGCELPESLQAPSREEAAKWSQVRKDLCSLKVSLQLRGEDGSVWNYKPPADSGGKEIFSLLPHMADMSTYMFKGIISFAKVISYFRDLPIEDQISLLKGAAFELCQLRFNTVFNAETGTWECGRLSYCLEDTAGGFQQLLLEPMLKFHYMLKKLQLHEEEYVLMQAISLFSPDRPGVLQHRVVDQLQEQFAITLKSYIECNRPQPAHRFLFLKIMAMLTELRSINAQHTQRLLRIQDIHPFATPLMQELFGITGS
Summary of the method: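 HEK cells transfected with human PXR fused to a firefly luciferase reporter. Luciferase activity is expressed as percent of the 12.5 µM rifampin response. Run in triplicate; SEM reported.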

[4] = tested on: Hepatocyte; assay: Induction of CYP3A4 in cryopreserved human hepatocytes from male DJV donars with no adverse medical history or substance or alcohol abuse assessed as mRNA expression at 20 uM relative to 20 uM rifampin; format: functional
[5] = tested on: Hepatocyte; assay: Induction of CYP3A4 in cryopreserved human hepatocytes from female NPV donars with history of tobacco and substance usage assessed as mRNA expression at 20 uM relative to 20 uM rifampin; format: functional
[6] = biological target: T3, Cytochrome P450 3A4 (Homo sapiens, UniProt P08684); assay: Induction of CYP3A4 activity in cryopreserved human hepatocytes from male DJV donars with no adverse medical history or substance or alcohol abuse at 20 uM relative to 20 uM rifampin
[7] = biological target: T3, Cytochrome P450 3A4; assay: Induction of CYP3A4 activity in cryopreserved human hepatocytes from female NPV donars with history of tobacco and substance usage at 20 uM relative to 20 uM rifampin
[8] = biological target: T4, 11-beta-hydroxysteroid dehydrogenase 1 (Mus musculus, UniProt P50172); assay: Inhibition of mouse recombinant 11beta-HSD1 expressed in Escherichia coli using [3H]cortisone by scintillation proximity assay
Summary of the method: (§1)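 Purified enzyme expressed in E. coli, dog at 20 nM final and mouse at 5 nM. [3H]cortisone 100 nM, NADPH 200 µM, in 50 mM Tris-HCl, 1 mM EDTA, pH 7.2. 1 h at room temperature, then stopped with 18β-glycyrrhetinic acid. Anticortisol antibody and antimouse SPA beads added for 30 min; read by scintillation counting. Ki derived.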

[9] = biological target: T5, 11-beta-hydroxysteroid dehydrogenase 1 (Rattus norvegicus, UniProt P16232); assay: Inhibition of rat recombinant 11beta-HSD1 expressed in Escherichia coli using [3H]cortisone by scintillation proximity assay
[10] = biological target: T6, 11-beta-hydroxysteroid dehydrogenase type 1 (Canis lupus familiaris, UniProt Q5XX84); assay: Inhibition of dog recombinant 11beta-HSD1 expressed in Escherichia coli using [3H]cortisone by scintillation proximity assay; summary of the method: as §1
[11] = Inhibition of monkey recombinant 11beta-HSD1 expressed in Escherichia coli using [3H]cortisone by scintillation proximity assay; design: species or system Macaca mulatta
[12] = biological target: T4, 11-beta-hydroxysteroid dehydrogenase 1; assay: Inhibition of mouse 11beta-HSD1 expressed in CHO cells assessed as conversion of cortisone to cortisol by ELISA; format: cell-based
Summary of the method: (§2)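 CHO cells stably overexpressing the species 11β-HSD1, 30000 per well, seeded 1 day before. Rinsed in HEPES glucose buffer pH 7.4 with 0.1% DMSO. Compound 0.1 nM–10 µM final, 60 min at 37 °C. Cortisone then added (100 nM final) at 37 °C: mouse 45 min, dog 1.5 h, rat and monkey 2 h. Cortisol measured by ELISA.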

[13] = biological target: T5, 11-beta-hydroxysteroid dehydrogenase 1; assay: Inhibition of rat 11beta-HSD1 expressed in CHO cells assessed as conversion of cortisone to cortisol by ELISA; format: cell-based; summary of the method: as §2
[14] = biological target: T6, 11-beta-hydroxysteroid dehydrogenase type 1; assay: Inhibition of dog 11beta-HSD1 expressed in CHO cells assessed as conversion of cortisone to cortisol by ELISA; format: cell-based; summary of the method: as §2
[15] = Inhibition of monkey 11beta-HSD1 expressed in CHO cells assessed as conversion of cortisone to cortisol by ELISA; format: cell-based, Macaca mulatta; summary of the method: as §2
[16] = Clearance in mouse at 2 mg/kg, iv and 10 mg/kg, po; format: ADME, organism-based; conditions: in vivo
[17] = Volume of distribution at steady state in mouse at 2 mg/kg, iv and 10 mg/kg, po; format: ADME, organism-based; conditions: in vivo, read-out: Vdss
[18] = Half life in mouse at 2 mg/kg, iv; format: ADME, organism-based; design: dose 2 mg/kg, route intravenous; conditions: in vivo
[19] = AUC (0 to infinity) in mouse at 10 mg/kg, po; format: ADME, organism-based; design: dose 10 mg/kg, route oral, time infinity; conditions: plasma
[20] = Oral bioavailability in mouse at 10 mg/kg; format: ADME, organism-based; conditions: in vivo
[21] = Clearance in rat at 2 mg/kg, iv and 5 mg/kg, po; format: ADME, organism-based; conditions: in vivo
[22] = Volume of distribution at steady state in rat at 2 mg/kg, iv and 5 mg/kg, po; format: ADME, organism-based; conditions: in vivo, read-out: Vdss
[23] = Half life in rat at 2 mg/kg, iv; format: ADME, organism-based; design: dose 2 mg/kg, route intravenous; conditions: in vivo
[24] = AUC (0 to infinity) in rat at 5 mg/kg, po; format: ADME, organism-based; design: time infinity, dose 5 mg/kg, route oral; conditions: plasma
[25] = Oral bioavailability in rat at 5 mg/kg; format: ADME, organism-based; conditions: in vivo
[26] = Clearance in dog at 2 mg/kg, iv and 5 mg/kg, po; format: ADME, organism-based, Canis lupus familiaris; conditions: in vivo
Summary of the method: (§3)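 Dog PK: intravenous 2 mg kg^-1 in 10% dimethylacetamide, 23% water, 67% PEG 400; oral 5 mg kg^-1 in 1% Tween 80, 47.5% OraPlus, 51.5% water.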

[27] = Volume of distribution at steady state in dog at 2 mg/kg, iv and 5 mg/kg, po; format: ADME, organism-based, Canis lupus familiaris; conditions: in vivo, read-out: Vdss; summary of the method: as §3
[28] = Half life in dog at 2 mg/kg, iv; format: ADME, organism-based, Canis lupus familiaris; design: dose 2 mg/kg, route intravenous; conditions: in vivo; summary of the method: as §3
[29] = AUC (0 to infinity) in dog at 5 mg/kg, po; format: ADME, organism-based, Canis lupus familiaris; design: time infinity, dose 5 mg/kg, route oral; conditions: plasma
[30] = Oral bioavailability in dog at 5 mg/kg; format: ADME, organism-based, Canis lupus familiaris; conditions: in vivo
[31] = Clearance in monkey at 2 mg/kg, iv and 10 mg/kg, po; format: ADME, organism-based, Macaca mulatta; conditions: rhesus monkey, in vivo
[32] = Volume of distribution at steady state in monkey at 2 mg/kg, iv and 10 mg/kg, po; format: ADME, organism-based, Macaca mulatta; conditions: rhesus monkey, in vivo, read-out: Vdss
[33] = Half life in monkey at 2 mg/kg, iv; format: ADME, organism-based, Macaca mulatta; design: dose 2 mg/kg, route intravenous; conditions: rhesus monkey, in vivo
[34] = AUC (0 to infinity) in monkey at 10 mg/kg, po; format: ADME, organism-based, Macaca mulatta; design: time infinity, dose 10 mg/kg, route oral; conditions: rhesus monkey, plasma
[35] = Oral bioavailability in monkey at 10 mg/kg; format: ADME, organism-based, Macaca mulatta; conditions: rhesus monkey, in vivo
[36] = Fraction unbound in cynomolgus monkey plasma protein; format: ADME, cell-free, Macaca fascicularis
[37] = tested on: Cynomolgus monkey; assay: Plasma concentration in cynomolgus monkey at 3 mg/kg, po; format: ADME, organism-based, Macaca fascicularis; design: dose 3 mg/kg, route oral; conditions: in vivo
Summary of the method: (§4)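 Male cynomolgus monkeys, at least four per group, given a single nasal-gastric dose in 1% Tween 80, 47.5% Ora-Plus, 51.5% water. Plasma collected 2 h post-dose and snap-frozen.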

[38] = tested on: Cynomolgus monkey; assay: Plasma concentration in cynomolgus monkey at 30 mg/kg, po; format: ADME, organism-based, Macaca fascicularis; design: dose 30 mg/kg, route oral; conditions: in vivo; summary of the method: as §4
[39] = tested on: Cynomolgus monkey; assay: Inhibition of 11beta-HSD1 in mesenteric fat of cynomolgus monkey assessed as conversion of [3H]cortisone to [3H]cortisol at 3 mg/kg, po after 2 hrs; format: functional, organism-based; design: dose 3 mg/kg; conditions: Macaca fascicularis
Summary of the method: (§5)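 Male cynomolgus monkeys, at least four per group, given a single nasal-gastric dose in 1% Tween 80/47.5% Ora-Plus/51.5% water. Plasma and mesenteric fat taken 2 h post-dose and snap-frozen. About 50 mg fat pieces, in triplicate, incubated 1 h at 37 °C in KRP buffer pH 7.4 containing 3H-cortisone. 3H-cortisol in the medium quantified by SPA with anti-cortisol antibody beads.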

[40] = tested on: Cynomolgus monkey; assay: Inhibition of 11beta-HSD1 in mesenteric fat of cynomolgus monkey assessed as conversion of [3H]cortisone to [3H]cortisol at 30 mg/kg, po after 2 hrs; format: functional, organism-based; design: dose 30 mg/kg; conditions: Macaca fascicularis; summary of the method: as §5

T1 sequence (P28845 whole entry): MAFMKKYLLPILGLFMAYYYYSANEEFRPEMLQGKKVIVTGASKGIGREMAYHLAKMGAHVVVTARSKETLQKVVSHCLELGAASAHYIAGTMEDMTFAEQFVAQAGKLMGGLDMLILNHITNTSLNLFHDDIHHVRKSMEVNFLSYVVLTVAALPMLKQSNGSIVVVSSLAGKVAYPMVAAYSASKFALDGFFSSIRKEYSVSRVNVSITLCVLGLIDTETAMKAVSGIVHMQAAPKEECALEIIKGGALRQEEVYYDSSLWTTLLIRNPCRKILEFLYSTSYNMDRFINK
T4 sequence (P50172 whole entry): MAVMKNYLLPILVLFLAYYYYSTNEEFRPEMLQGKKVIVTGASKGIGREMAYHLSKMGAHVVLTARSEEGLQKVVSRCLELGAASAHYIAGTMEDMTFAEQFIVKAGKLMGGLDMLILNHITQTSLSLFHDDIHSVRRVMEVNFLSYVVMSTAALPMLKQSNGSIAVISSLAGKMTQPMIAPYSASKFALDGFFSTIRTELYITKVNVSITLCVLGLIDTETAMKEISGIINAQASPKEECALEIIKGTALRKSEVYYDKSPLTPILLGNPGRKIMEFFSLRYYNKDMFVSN
T6 sequence (Q5XX84 whole entry): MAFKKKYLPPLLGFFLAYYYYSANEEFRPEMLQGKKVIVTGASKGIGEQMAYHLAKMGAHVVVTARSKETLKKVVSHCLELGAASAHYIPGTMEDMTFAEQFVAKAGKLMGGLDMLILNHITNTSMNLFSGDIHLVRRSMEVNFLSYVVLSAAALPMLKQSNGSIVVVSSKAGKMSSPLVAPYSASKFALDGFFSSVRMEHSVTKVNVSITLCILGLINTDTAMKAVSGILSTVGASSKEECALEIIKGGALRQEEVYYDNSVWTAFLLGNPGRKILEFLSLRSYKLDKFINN
T5 sequence (P16232 whole entry): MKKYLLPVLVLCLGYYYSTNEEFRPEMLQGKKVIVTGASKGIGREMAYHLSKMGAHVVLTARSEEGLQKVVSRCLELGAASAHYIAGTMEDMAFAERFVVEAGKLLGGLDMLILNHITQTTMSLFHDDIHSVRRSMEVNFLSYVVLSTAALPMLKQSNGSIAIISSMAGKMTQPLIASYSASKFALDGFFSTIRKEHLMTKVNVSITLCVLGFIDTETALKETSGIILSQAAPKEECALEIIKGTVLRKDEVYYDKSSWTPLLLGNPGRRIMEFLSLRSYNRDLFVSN
T3 sequence (P08684 whole entry): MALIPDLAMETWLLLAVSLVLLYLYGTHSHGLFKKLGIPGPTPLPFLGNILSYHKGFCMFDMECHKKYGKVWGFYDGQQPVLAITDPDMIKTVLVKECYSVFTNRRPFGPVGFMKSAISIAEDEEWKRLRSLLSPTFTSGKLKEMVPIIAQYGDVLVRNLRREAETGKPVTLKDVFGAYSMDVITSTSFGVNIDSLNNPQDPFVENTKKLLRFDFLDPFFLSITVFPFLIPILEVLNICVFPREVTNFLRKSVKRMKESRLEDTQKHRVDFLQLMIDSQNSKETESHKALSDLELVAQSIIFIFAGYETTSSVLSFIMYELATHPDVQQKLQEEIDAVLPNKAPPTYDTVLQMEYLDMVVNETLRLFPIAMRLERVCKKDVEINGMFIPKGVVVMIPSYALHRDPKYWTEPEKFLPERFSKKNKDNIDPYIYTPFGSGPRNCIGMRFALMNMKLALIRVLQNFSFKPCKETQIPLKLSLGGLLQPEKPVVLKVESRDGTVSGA

## C[C@H](NC1=NC(=O)[C@](C)(C(C)(C)O)S1)c1ccc(F)cc1
[1]
  Ki: 35 nM
[2]
  IC50: 34 nM
[3]
  Activity: 6%
[4]
  Activity: 45%
[5]
  Activity: 13%
[6]
  Activity: 17%
[7]
  Activity: 10%
[8]
  Ki: 100 nM
[9]
  Ki: 300 nM
[10]
  Ki: 12 nM
[11]
  Ki: 48 nM
[12]
  IC50: 140 nM
[13]
  IC50: 340 nM
[14]
  IC50: 45 nM
[15]
  IC50: 42 nM
[16]
  clearance: 26.7 mL/min/kg
[17]
  Vd: 1.4 L/kg
[18]
  half-life: 3.3 h
[19]
  AUC(0-inf): 6500 ng·h/mL
[20]
  bioavailability: 100%
[21]
  clearance: 5.17 mL/min/kg
[22]
  Vd: 2.5 L/kg
[23]
  half-life: 5.6 h
[24]
  AUC(0-inf): 9200 ng·h/mL
[25]
  bioavailability: 56%
[26]
  clearance: 1.42 mL/min/kg
[27]
  Vd: 0.88 L/kg
[28]
  half-life: 7.3 h
[29]
  AUC(0-inf): 54000 ng·h/mL
[30]
  bioavailability: 91%
[31]
  clearance: 20 mL/min/kg
[32]
  Vd: 1.9 L/kg
[33]
  half-life: 2.2 h
[34]
  AUC(0-inf): 5700 ng·h/mL
[35]
  bioavailability: 65%
[36]
  fraction unbound: 0.108
[37]
  concentration: 4.9 µM
[38]
  concentration: 26 µM
[39]
  Activity: Active
[40]
  Activity: Active
